Measured values collected from several papers.
Lines come from different studies, so protocols differ. pIC50: −log10 of the molar value.

With `CC[C@H](C)[C@H](NC(=O)[C@H](CCCCN)NC(=O)[C@H](CCCCN)NC(=O)[C@H](CCCCN)NC(=O)[C@H](CC(C)C)NC(=O)[C@H](CCCNC(=N)N)NC(=O)[C@H](CCCCN)NC(=O)[C@@H](N)CC(C)C)C(=O)N[C@@H](CCCCN)C(=O)N[C@@H](CCCCN)C(=O)N[C@@H](CC(C)C)C(=O)N[C@@H](CC(C)C)C(=O)N[C@@H](CCCCN)C(N)=O` the pIC50 was 3.79 (A549; cell growth or viability, MTT; 24 h).
The pIC50 of `O=c1cc(CSc2ccc(N=Cc3ccccc3C(F)(F)F)cc2)occ1O` is reported as 4.40 (ABTS scavenging, absorbance).
`CC[C@H](C)[C@H](NC(=O)[C@H](CCCNC(=N)N)NC(=O)[C@H](CCCNC(=N)N)NC(=O)[C@H](CCSC)NC(=O)[C@H](CCCNC(=N)N)NC(=O)[C@H](CCCNC(=N)N)NC(=O)[C@H](CCCNC(=N)N)NC(=O)[C@H](CC(C)C)NC(=O)[C@H](CCCNC(=N)N)NC(=O)CNC(=O)[C@H](Cc1c[nH]c2ccccc12)NC(=O)[C@@H](N)CCSC)C(=O)N[C@@H](CCCCN)C(N)=O` gave a pIC50 of under 3.30 (A549; cell growth or viability, MTT; 24 h).
For `N.N.[Cl][Pt][Cl]`, the inhibition was 92% (MEG-01; cell growth or viability, ATP luminescence; 10 µM, 72 h).
`c1ccc(Oc2ccc(Nc3c4c(nc5ccccc35)CCC4)cc2)cc1` gave an inhibition of 91% (Leishmania donovani; parasite growth; 33.33 µM, promastigote).
`COc1ccccc1C=Nc1ccc(SCc2cc(=O)c(O)co2)cc1` gave a pIC50 of 4.67 (ABTS scavenging, absorbance).
`Cc1cc(=O)oc2cc(OCCCC[Se]C#N)ccc12` has a GI50 of 0.78 µM (A549; cell growth or viability, SRB).
With `O=C(Nc1ccc(Cl)cc1)Nc1cccc(-c2cn(Cc3ccc(Br)cc3)nn2)c1` the viability was 108% (A549; cell growth or viability, CCK-8; 20 µM, 72 h).
`O=c1cc(CSc2ccc(N=Cc3ccccc3F)cc2)occ1O` gave a pIC50 of 7.52 (ABTS scavenging, absorbance).
With `CCOc1ccc(Nc2c3c(nc4ccccc24)CCC3)cc1` the inhibition was 69% (Leishmania donovani; parasite growth; 8 µM, intracellular, amastigote).
`N#C[Se]Cc1cc(=O)oc2cc(O)ccc12` gave a GI50 of 28 µM (A549; cell growth or viability, SRB).
For `CC(C)(C)c1cccc(C=Nc2ccc(SCc3cc(=O)c(O)co3)cc2)c1`, the pIC50 was 4.82 (ABTS scavenging, absorbance).
